Laboratory results published in ChEMBL document CHEMBL4513216, “Probing the Open Global Health Chemical Diversity Library for Multistage-Active Starting Points for Next-Generation Antimalarials” (ACS Infect Dis, 2020).

Assay: Toxicity liver stage against HepG2, at 10uM
Type: cell-based
Parameters: test concentration 10 uM, cell line HepG2-A16-CD81EGFP
Settings: human, HepG2-A16-CD81EGFP cells; read-out: INHIBITION
Method in brief: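 Uninfected HepG2-A16-CD81EGFP cells, 3 × 10^3 per well, 1536-well, plated on prespotted compound at 10 μM final, parasite-free screening media added to match infected plates; puromycin 10 μM positive, DMSO 0.5% negative; run in parallel with 48 h PbLuc assay at 37 °C, 5% CO2; viability by CellTiter-Glo luminescence, normalized to controls.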
In the case of `COCC(=O)N[C@H](C)c1onc(-c2ccccc2)c1C(=O)O`, the cytotoxicity at 10 µM is reported as 0.179%. In the case of `O=C(NC[C@H]1OC[C@@H](NC2CCC(F)(F)CC2)[C@@H]1O)Nc1ccccc1`, the cytotoxicity at 10 µM is reported as 4.11%. With `O=C(c1ccno1)N1CCOC[C@H](Oc2ccccc2)C1` the cytotoxicity at 10 µM was -5.25%. Compound `CC[C@H]1CN(S(C)(=O)=O)CC[C@H]1CC(=O)NCCOC` has a cytotoxicity at 10 µM of 2.55%. Work on `COCCCNc1c(-c2ccccc2)c(=O)c1=O` yielded a cytotoxicity at 10 µM of 0.409%. Work on `O=C(O)Cn1ccc(=O)c2cc(F)ccc21` yielded a cytotoxicity at 10 µM of -0.0342%. Compound `O=C(c1nc(Cc2c[nH]c3ccccc23)no1)N1CCCC1` has a cytotoxicity at 10 µM of 7.76%. For `O=C(COc1ccc(F)cc1)N1CCCSCC1CN1CCOCC1` (configuration not stated), the cytotoxicity at 10 µM was -0.0603%. Compound `CSc1ncccc1C(=O)NCCC(O)c1cc(C)oc1C` (configuration not stated) has a cytotoxicity at 10 µM of 1.95%. With `Cc1cccc(CN2C[C@@H]3CCCO[C@@H]3[C@H](Nc3ccccn3)C2)n1` the cytotoxicity at 10 µM was 0.939%. `COCCNC(=O)[C@H]1C[C@@H]2CCN(c3ncccn3)C[C@@H]2O1` gave a cytotoxicity at 10 µM of -0.785%. `Cc1ccc(N2CC[C@H]3OCC[C@@]3(C(=O)N3CCCO3)C2)nn1` showed a cytotoxicity at 10 µM of -1.22%. With `CS(=O)(=O)N1CC[C@H]2C[C@@H](C(=O)N3CCOCC3)O[C@@H]2C1` the cytotoxicity at 10 µM was 2.28%. With `COc1cc(CNc2ccccc2Cl)ccc1OCC(=O)O` the cytotoxicity at 10 µM was 6.15%. With `COc1nsc2nc(C3CCCN3c3ncccn3)ccc12` (configuration not stated) the cytotoxicity at 10 µM was 10.5%. In the case of `Cc1cccc(C)c1Nc1noc2c1CN(C(=O)c1cn(C)cn1)CC2`, the cytotoxicity at 10 µM is reported as 12.9%. `Cc1cncc(C2CCN(Cc3ccc(S(C)(=O)=O)cc3)CC2)n1` gave a cytotoxicity at 10 µM of -1.03%. Compound `c1cnc(C2CCCN(Cc3ccsc3)C2)cn1` (configuration not stated) has a cytotoxicity at 10 µM of -5.67%. Work on `OCC(CO)N1CCCC(Cc2ccnc(Nc3ccccn3)c2)C1` (configuration not stated) yielded a cytotoxicity at 10 µM of -13.5%. For `Cc1nnc(NC(=O)C2CSCN2C(=O)C2CCCC2)s1` (configuration not stated), the cytotoxicity at 10 µM was -17.1%. With `C[S+]([O-])CCNC(=O)N1CCSC(C)(C)C1` (configuration not stated) the cytotoxicity at 10 µM was -0.0105%. Compound `O=C(CCc1ccco1)NS(=O)(=O)N1CCOc2ccccc21` has a cytotoxicity at 10 µM of 6.07%. For `CC(CN1CCOC1=O)NC(=O)c1cccc2cc[nH]c12` (configuration not stated), the cytotoxicity at 10 µM was 6.2%. `CCSc1ccc(NC(=O)NC2CCc3[nH]ncc3C2)cn1` (configuration not stated) gave a cytotoxicity at 10 µM of -3.27%. `COc1ccccc1NC(=O)c1ccc(C)n1C` gave a cytotoxicity at 10 µM of 1.42%. Work on `CC(Nc1ccc(C#N)cc1F)c1cccc(S(N)(=O)=O)c1` (configuration not stated) yielded a cytotoxicity at 10 µM of -3.86%. In the case of `N#Cc1ccc(NCCC(=O)N2CCCc3ccccc32)nc1`, the cytotoxicity at 10 µM is reported as -1.33%. With `Cc1cccc(-c2noc(CNC(C)Cn3cc(C)cn3)n2)c1` (configuration not stated) the cytotoxicity at 10 µM was -2.87%. Work on `Cc1cn(-c2ccccc2)nc1NS(=O)(=O)c1cc(C(=O)O)ccc1Cl` yielded a cytotoxicity at 10 µM of 13.1%. In the case of `Cc1nn(C)c(C)c1NC(=O)CNc1cccc(CC(F)(F)F)c1`, the cytotoxicity at 10 µM is reported as -4.83%. Compound `Cc1nc(C)c(CN(C)C2CCN(C(=O)OC(C)(C)C)CC2)s1` has a cytotoxicity at 10 µM of 3.51%. `Cc1nn(C)c(C)c1CC(=O)NCc1ccnc(OC2CCCC2)c1` showed a cytotoxicity at 10 µM of -0.883%. Compound `COc1ccc(CN2CCNC(=O)CC2)cc1SC(F)(F)F` has a cytotoxicity at 10 µM of 0.66%. Work on `COCCC(Cc1cccc(Br)c1)C(N)=O` (configuration not stated) yielded a cytotoxicity at 10 µM of 8.42%. `CCc1sc(C(=O)Nc2cnn(CCN(C)C)c2)cc1C` gave a cytotoxicity at 10 µM of 7.9%. `Cc1nc(CN(C)C2CCN(Cc3cccc4cccnc34)C2)no1` (configuration not stated) gave a cytotoxicity at 10 µM of -11.5%. With `CC(C)OCCN1CCN(c2ccc(CN(C)C)cn2)CC1` the cytotoxicity at 10 µM was -5.89%. For `COc1c(C(=O)N2CCC(CSc3ccccc3)C2)c(C)nn1C` (configuration not stated), the cytotoxicity at 10 µM was 25.6%. In the case of `Cc1nc(CN(C)C(=O)Nc2cnn(CC3CCCO3)c2)cs1` (configuration not stated), the cytotoxicity at 10 µM is reported as 5.53%. Work on `O=c1[nH][nH]cc1-c1ccnc(NCCN2CCCC2)n1` yielded a cytotoxicity at 10 µM of 2.89%. Work on `Cc1ccsc1CN1CCC(c2nnc(Cn3cccn3)n2C)CC1` yielded a cytotoxicity at 10 µM of -2.97%. With `CC(C)=CCN1CCC(c2nnc(CN3CCN(C)CC3)n2C)CC1` the cytotoxicity at 10 µM was -7.54%. For `O=C(Cn1ncc(N2CCNCC2)cc1=O)NCCc1ccc(F)cc1`, the cytotoxicity at 10 µM was 0.342%. Work on `O=C(CSc1ccccn1)N1CCC(OCc2cccnc2)CC1` yielded a cytotoxicity at 10 µM of -3.84%. Compound `c1ccc(CN2CCN(C3CCOC4(CCOCC4)C3)CC2)nc1` (configuration not stated) has a cytotoxicity at 10 µM of -0.971%. `O=C(O)c1ccccc1-c1c(-c2ccccc2)ncn1CC1CCCO1` (configuration not stated) showed a cytotoxicity at 10 µM of 2.84%. `CCOC(=O)CC1CCCCN1C(=O)c1cnc(C)cn1` (configuration not stated) showed a cytotoxicity at 10 µM of 0.957%. With `CCCN(CCc1ccccc1)c1ncnc2oc(C)nc12` the cytotoxicity at 10 µM was 8.74%. With `c1cncc(OCc2nc(C3CC3)nn2-c2ccc3c(c2)OCCO3)c1` the cytotoxicity at 10 µM was 2.4%. `O=S(=O)(Cc1ccccc1CN1CCOCC(O)C1)c1ccccc1` (configuration not stated) showed a cytotoxicity at 10 µM of -22.8%. `c1cc2c(cc1CN1CCCC3(CCOC3)C1)OCO2` (configuration not stated) gave a cytotoxicity at 10 µM of 0.447%. `CC(C)c1noc(C2CCCN2C(=O)CN2CCc3ccccc32)n1` (configuration not stated) showed a cytotoxicity at 10 µM of -8.76%. Compound `COc1ccc(C(=O)C2CCCN(c3cnccn3)C2)c(C)c1` (configuration not stated) has a cytotoxicity at 10 µM of -2.69%. With `CCc1ccc2nc(C)cc(C(=O)N3C[C@H]4CCC[C@@]4(CO)C3)c2c1` the cytotoxicity at 10 µM was -2.37%. For `Cc1cc(NC(C)c2csc(C)n2)n2nc(C)c(C)c2n1` (configuration not stated), the cytotoxicity at 10 µM was 5.32%. Work on `CCc1ccc(OCC(=O)N2CCN(CC)CC2)cc1` yielded a cytotoxicity at 10 µM of 6.15%. Work on `COCCN(Cc1ccncc1)C(=O)C1COc2c(cccc2OC)C1` (configuration not stated) yielded a cytotoxicity at 10 µM of -14.6%. `CCc1ccc(CN(C)C(=O)c2cnc3c(c2)nc(N)n3CC)nc1` gave a cytotoxicity at 10 µM of -5.55%. For `O=C(c1cc2ccccc2s1)N1CCC(C(=O)O)(n2cccn2)CC1`, the cytotoxicity at 10 µM was 11.3%. `Cn1ccnc1C1c2nc[nH]c2CCN1Cc1cccnc1` (configuration not stated) showed a cytotoxicity at 10 µM of 0.0371%. `Cc1nn(C)c(C)c1CCC(=O)N1CCCOC(Cn2cccn2)C1` (configuration not stated) showed a cytotoxicity at 10 µM of -2.86%. In the case of `COc1ccc(C2CC(=O)Nc3c2nc2n3CCCC2)cc1O` (configuration not stated), the cytotoxicity at 10 µM is reported as -2.53%. `Cc1nccn1-c1cccc(C2CCCN2S(=O)(=O)c2cn(C)cn2)n1` (configuration not stated) showed a cytotoxicity at 10 µM of 7.99%. For `CC(C)c1nc(CN2CCCN(c3nccs3)CC2)no1`, the cytotoxicity at 10 µM was -11.5%. Work on `OC1(CN2CCOC(CNc3cccnn3)C2)CCCCC1` (configuration not stated) yielded a cytotoxicity at 10 µM of -4.67%. `Cc1ccc(CNC(=O)N(C)Cc2cnn(C)c2)s1` showed a cytotoxicity at 10 µM of -11.2%. `CCCc1n[nH]c(C2CN(C(=O)CCc3cscn3)CCO2)n1` (configuration not stated) gave a cytotoxicity at 10 µM of -1.63%. `Cc1nc(-c2ccsc2)ccc1C(=O)NCCCN1CCOCC1` gave a cytotoxicity at 10 µM of -13.9%. With `Cc1cc(NC(=O)CN2CCn3c(nnc3C3CC3)C2)on1` the cytotoxicity at 10 µM was -9.92%. Work on `CCc1n[nH]c(C2CN(C(=O)c3ccc(Cl)cn3)CCO2)n1` (configuration not stated) yielded a cytotoxicity at 10 µM of -18.3%. Work on `CS(=O)(=O)NC1CCCN(C(=O)NCc2ccccc2Cl)C1` (configuration not stated) yielded a cytotoxicity at 10 µM of -12.8%. `CCn1cc(CN2CCCN(C(=O)c3cc(C)no3)CC2)cn1` gave a cytotoxicity at 10 µM of 3.22%. Work on `Cc1cc(NC(=O)CCN2CCn3c(C)nnc3C2)no1` yielded a cytotoxicity at 10 µM of 6.69%. Compound `Cc1n[nH]c(=O)c2c(NC(=O)CN3CCOCC3C)oc(C)c12` (configuration not stated) has a cytotoxicity at 10 µM of -0.219%. With `CCn1cc(NC(=O)NCC(O)CN2CCc3ccccc3C2)cn1` (configuration not stated) the cytotoxicity at 10 µM was -4.33%. `CC(=O)Nc1nc(C(=O)N2CCCC2Cn2cc(C)cn2)cs1` (configuration not stated) showed a cytotoxicity at 10 µM of 7.07%. With `Cc1n[nH]c(C2CN(C(=O)c3cnc[nH]3)CCO2)n1` (configuration not stated) the cytotoxicity at 10 µM was -0.265%. Compound `c1cc(OCc2ccc3c(c2)OCCO3)ccc1CNC1CC1` has a cytotoxicity at 10 µM of -0.73%. With `Cc1ccc(CN2CC[C@H]3[C@H](CC(Cn4cccn4)N3C)C2)s1` (some centres not stated) the cytotoxicity at 10 µM was 6.66%. `CN(Cc1ccco1)C[C@H]1OC[C@@H]2CCN(Cc3cccs3)C[C@@H]21` showed a cytotoxicity at 10 µM of 8.11%. `O=C(NC1CC1)[C@H]1C[C@H]2OCC[C@H]2N(CC2CCOCC2)C1` gave a cytotoxicity at 10 µM of 2.98%. `O=C(CO)N1C[C@@H]2CC[C@H]1CN(C1Cc3ccccc3C1)C2` showed a cytotoxicity at 10 µM of -11.3%.
